# What was measured:
# [1] = target: T1, Proteinase-activated receptor 1 (Homo sapiens, UniProt P25116); assay: Antagonist activity at human PAR1 expressed in HEK293 cells co-expressing Galpha15 assessed as inhibition of haTRAP-induced calcium mobilization preincubated for 15 mins followed by haTRAP addition by calcium-4 dye based FLIPR assay; type: functional, cell-based
# T1 sequence (P25116 whole entry): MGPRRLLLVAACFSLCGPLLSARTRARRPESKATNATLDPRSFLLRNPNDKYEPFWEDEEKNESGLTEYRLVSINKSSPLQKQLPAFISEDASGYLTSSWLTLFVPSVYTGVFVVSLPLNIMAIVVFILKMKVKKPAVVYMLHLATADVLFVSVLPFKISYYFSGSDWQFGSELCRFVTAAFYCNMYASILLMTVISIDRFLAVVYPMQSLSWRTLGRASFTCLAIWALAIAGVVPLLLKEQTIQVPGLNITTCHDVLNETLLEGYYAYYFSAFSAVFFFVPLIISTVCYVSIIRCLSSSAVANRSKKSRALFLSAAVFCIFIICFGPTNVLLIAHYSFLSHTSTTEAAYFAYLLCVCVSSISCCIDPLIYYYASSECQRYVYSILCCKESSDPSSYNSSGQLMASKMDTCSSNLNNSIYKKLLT
# [2] = test system: Plasma; assay: (§1) Drug metabolism in Wistar rat plasma assessed as [M0+O] metabolite formation at 10 mg/kg, po administered as single dose measured at 3 hrs post dose by LC-HRMS analysis; type: ADME, organism-based; details: in vivo
# Summary of the method: (§2)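 Rats dosed orally at 10 mg/kg or 5 mg/kg. Plasma taken at 3.0 h after dosing. Parent and metabolites detected by extracted ion chromatograms.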
# [3] = test system: Plasma; assay: Drug metabolism in Wistar rat plasma assessed as [M0-CH2+O] metabolite formation at 10 mg/kg, po administered as single dose measured at 3 hrs post dose by LC-HRMS analysis; type: ADME, organism-based; details: in vivo; summary of the method: as §2
# [4] = test system: Plasma; assay: Drug metabolism in Wistar rat plasma assessed as [M0+H2O] metabolite formation at 10 mg/kg, po administered as single dose measured at 3 hrs post dose by LC-HRMS analysis; type: ADME, organism-based; details: in vivo; summary of the method: as §2
# [5] = test system: Plasma; assay: Stability in Wistar rat assessed as parent compound level in plasma at 10 mg/kg, po administered as single dose measured at 3 hrs post dose by LC-HRMS analysis; type: ADME, organism-based; details: in vivo; summary of the method: as §2
# [6] = test system: Plasma; assay: as §1, with “(1S,2S,4aS,5S,6R,8aR)-1-((E)-2-(5-(3-Fluorophenyl)pyridin-2-yl)vinyl)-6-hydroxy-5,8a-dimethyloctahydro-1H-spiro[naphthalene-2,2'-oxirane]-5-carboxylic acid” for “[M0+O]”; type: ADME, organism-based; details: in vivo; summary of the method: as §2
# [7] = test system: Plasma; assay: Drug metabolism in Wistar rat plasma assessed as [M0-2H] metabolite formation at 10 mg/kg, po administered as single dose measured at 3 hrs post dose by LC-HRMS analysis; type: ADME, organism-based; details: in vivo; summary of the method: as §2
# [8] = test system: Plasma; assay: Drug metabolism in Wistar rat plasma assessed as [M0-CH2] metabolite formation at 10 mg/kg, po administered as single dose measured at 3 hrs post dose by LC-HRMS analysis; type: ADME, organism-based; details: in vivo; summary of the method: as §2
# [9] = test system: ADP-stimulated platelet aggregation; assay: Toxicity in guinea pig assessed as inhibition of ADP-stimulated platelet aggregation at 10 mg/kg, po pretreated for 2 hrs followed by ADP stimulation measured after 5 mins; type: organism-based, Cavia porcellus; details: in vivo
# [10] = test system: collagen-stimulated platelet aggregation; assay: Toxicity in guinea pig assessed as inhibition of collagen-stimulated platelet aggregation at 10 mg/kg, po pretreated for 2 hrs followed by collagen stimulation measured after 5 mins; type: organism-based, Cavia porcellus; details: in vivo
# [11] = test system: Cavia porcellus; assay: In vivo antagonist activity at PAR1 in guinea pig assessed as inhibition of TRAP-stimulated platelet aggregation at 10 mg/kg, po pretreated for 2 hrs followed by TRAP stimulation measured after 5 mins; type: functional
# [12] = test system: Cavia porcellus; assay: In vivo antagonist activity at PAR1 in guinea pig assessed as inhibition of thrombin-stimulated platelet aggregation at 10 mg/kg, po pretreated for 2 hrs followed by thrombin stimulation measured after 5 mins; type: functional
SMILES,IC50 [1] [µM],also measured
C[C@]1(C=O)[C@H](O)CC[C@@]2(C)[C@H](/C=C/c3ccc(-c4cccc(F)c4)c[n+]3[O-])[C@@]3(CC[C@H]12)CO3,> 100,
CC(=O)O[C@@H]1CC[C@@]2(C)[C@@H]3C(=O)OC[C@H]3CC[C@@H]2[C@]1(C)/C=C/c1ccc(-c2cccc(F)c2)cn1,> 100,
C[C@]1(CO)[C@H]2CC[C@@]3(CO3)[C@@H](CCc3ccc(-c4cccc(C(F)(F)F)c4)cn3)[C@]2(C)CC[C@H]1O,10,
C[C@@]1(/C=C/c2ccc(-c3cccc(F)c3)cn2)[C@@H](OC(N)=O)CC[C@@]2(C)[C@@H]3C(=O)OC[C@H]3CC[C@H]12,20,
"CC1CC[C@@H]2C(C)(C)[C@H](OC(N)=O)CC[C@@]2(C)[C@@H]1/C=C/c1ccc(-c2cccc(F)c2)cn1 (single isomer, unassigned)",32,
C[C@]1(/C=C/c2ccc(-c3cccc(F)c3)cn2)[C@H](O)CC[C@@]2(C)[C@@H]3C(=O)OC[C@H]3CC[C@H]12,> 100,
C[C@]1(/C=C/c2ccc(-c3cccc(F)c3)cn2)[C@H]2CC[C@@H]3COC(=O)[C@H]3[C@]2(C)CC[C@H]1OC(N)=O,21,
"CC(=O)O[C@@H]1CC[C@@]2(C)[C@H](/C=C/c3ccc(-c4cccc(F)c4)cn3)C(C)CC[C@@H]2C1(C)C (single isomer, unassigned)",> 100,
C[C@@]1(/C=C/c2ccc(-c3cccc(F)c3)cn2)[C@@H](OS(C)(=O)=O)CC[C@@]2(C)[C@@H]3C(=O)OC[C@H]3CC[C@H]12,> 100,
CC1(C)OC[C@@]2(C)[C@H]3CC[C@@]4(CO4)[C@@H](/C=C/c4ccc(-c5cccc(C(F)(F)F)c5)cn4)[C@]3(C)CC[C@H]2O1,> 100,
C[C@H]1CC[C@@H]2C(C)(C)C=CC[C@@]2(C)[C@@H]1/C=C/c1ccc(-c2cccc(F)c2)cn1,> 100,
C[C@]1(CO)[C@H]2CC[C@@]3(CO3)[C@@H](CCc3ccc(-c4cccc(F)c4)cn3)[C@]2(C)CC[C@H]1O,14,
C[C@@]1(/C=C/c2ccc(-c3cccc(F)c3)cn2)[C@H]2CC[C@@H]3COC(=O)[C@H]3[C@]2(C)CC[C@H]1OC(N)=O,12,
CCOC(=O)O[C@@H]1CC[C@@]2(C)[C@H](/C=C/c3ccc(-c4cccc(F)c4)cn3)[C@@H](C)CC[C@@H]2C1(C)C,> 100,
C[C@]1(CN)[C@H]2CC[C@@]3(CO3)[C@@H](/C=C/c3ccc(-c4cccc(F)c4)cn3)[C@]2(C)CC[C@H]1O,23,
CCOC(=O)N[C@@H]1CC[C@@H]2[C@@H](C1)C[C@H]1C(=O)O[C@H](C)[C@H]1[C@H]2/C=C/c1ccc(-c2cccc(F)c2)cn1 [VORAPAXAR],0.064,inhibition at 5 min [9]: 3%; inhibition at 5 min [10]: 0.9%; inhibition in vivo at 10 mg/kg [11]: 98.3%; inhibition in vivo at 10 mg/kg [12]: 93.4%
C[C@@]12CC[C@@H](O)[C@@](C)(C(=O)O)[C@H]1CC[C@@]1(CO1)[C@H]2/C=C/c1ccc(-c2cccc(F)c2)cn1,29,
"CC1CC[C@@H]2[C@](C)(C=O)[C@H](O)CC[C@@]2(C)[C@@H]1/C=C/c1ccc(-c2cccc(F)c2)cn1 (single isomer, unassigned)",1.5,
CNC[C@@]1(C)[C@H]2CC[C@@]3(CO3)[C@@H](/C=C/c3ccc(-c4cccc(F)c4)cn3)[C@]2(C)CC[C@H]1O,17,
COC(=O)[C@]1(C)[C@H](OC(N)=O)CC[C@@]2(C)[C@H](/C=C/c3ccc(-c4cccc(F)c4)cn3)[C@@]3(CC[C@@H]21)CO3,8.7,
C[C@@]1(C=O)[C@H](O)CC[C@@]2(C)[C@H](/C=C/c3ccc(-c4cccc(F)c4)cn3)[C@@H](C3SCCS3)CC[C@H]12,> 100,
C[C@@]1(/C=C/c2ccc(-c3cccc(F)c3)cn2)[C@H](O)CC[C@@]2(C)[C@@H]3C(=O)OC[C@H]3CC[C@H]12,> 100,
C[C@]1(/C=C/c2ccc(-c3cccc(F)c3)cn2)[C@H]2CC[C@@H]3COC(=O)[C@H]3[C@]2(C)CC[C@@H]1O,19,
C[C@]1(CO)[C@H]2CC[C@@]3(CO3)[C@@H](/C=C/c3ccc(-c4cccc(C(F)(F)F)c4)cn3)[C@]2(C)CC[C@H]1O,9.5,
C[C@@]1(C=O)[C@H](O)CC[C@@]2(C)[C@H](/C=C/c3ccc(-c4cccc(F)c4)cn3)[C@@]3(CC[C@H]12)CO3,3,Stability [5]: Unstable
"CC1CC[C@@H]2C(C)(C)[C@H](OS(C)(=O)=O)CC[C@@]2(C)[C@@H]1/C=C/c1ccc(-c2cccc(F)c2)cn1 (single isomer, unassigned)",87,
CCCC(=O)O[C@@H]1CC[C@@]2(C)[C@@H]3C(=O)OC[C@H]3CC[C@@H]2[C@@]1(C)/C=C/c1ccc(-c2cccc(F)c2)cn1,> 100,
C[C@@]1(/C=C/c2ccc(-c3cccc(F)c3)cn2)[C@H]2CC[C@@H]3COC(=O)[C@H]3[C@]2(C)CC[C@@H]1O,> 100,
C[C@@]1(C=O)[C@H](O)CC[C@@]2(C)[C@H](/C=C/c3ccc(-c4cccc(F)c4)c[n+]3[O-])[C@@]3(CC[C@H]12)CO3,> 100,
C[C@]1(/C=C/c2ccc(-c3cccc(F)c3)cn2)[C@@H](OC(N)=O)CC[C@@]2(C)[C@@H]3C(=O)OC[C@H]3CC[C@H]12,> 100,

# Further lines, with some results ahead:
IC50 [1] [µM],SMILES,also measured
> 100,C[C@@]1(/C=C/c2ccc(-c3cccc(F)c3)cn2)[C@H]2CC[C@@H]3COC(=O)[C@H]3[C@]2(C)CC[C@H]1OS(C)(=O)=O,
> 100,"C[C@@]12CC[C@@H](O)[C@@](C)(C3SCCS3)[C@H]1CCC(C1SCCS1)[C@H]2/C=C/c1ccc(-c2cccc(F)c2)cn1 (single isomer, unassigned)",
> 100,CCCC(=O)O[C@@H]1CC[C@@]2(C)[C@H](/C=C/c3ccc(-c4cccc(F)c4)cn3)[C@@]3(CC[C@@H]2[C@]1(C)C(=O)OC)CO3,
> 100,COC(=O)[C@]1(C)[C@H](OC(C)=O)CC[C@@]2(C)[C@H](/C=C/c3ccc(-c4cccc(F)c4)cn3)[C@@]3(CC[C@@H]21)CO3,
9.1,C[C@]1(CO)[C@H]2CC[C@@]3(CO3)[C@@H](/C=C/c3ccc(-c4cccc(F)c4)cn3)[C@]2(C)CC[C@H]1O,Drug metabolism [2]: Metabolite_Detected; Drug metabolism [3]: Metabolite_Detected; Drug metabolism [4]: Metabolite_Detected; Stability [5]: Unstable; Drug metabolism [6]: Metabolite_Detected; Drug metabolism [7]: Metabolite_Detected; Drug metabolism [8]: Metabolite_Detected
8.1,COC[C@@]1(C)[C@H]2CC[C@@]3(CO3)[C@@H](/C=C/c3ccc(-c4cccc(F)c4)cn3)[C@]2(C)CC[C@H]1O,
> 100,CC(=O)O[C@@H]1CC[C@@]2(C)[C@@H]3C(=O)OC[C@H]3CC[C@@H]2[C@@]1(C)/C=C/c1ccc(-c2cccc(F)c2)cn1,
> 100,CCCC(=O)O[C@@H]1CC[C@@]2(C)[C@H](/C=C/c3ccc(-c4cccc(F)c4)cn3)[C@@H](C)CC[C@@H]2C1(C)C,
> 100,CC(=O)O[C@H]1CC[C@@]2(C)[C@@H]3C(=O)OC[C@H]3CC[C@@H]2[C@]1(C)/C=C/c1ccc(-c2cccc(F)c2)cn1,
14,CO[C@@H]1CC[C@]2(C)[C@H](CC[C@@]3(CO3)[C@H]2/C=C/c2ccc(-c3cccc(F)c3)cn2)[C@]1(C)CO,
55,C[C@]1(CO)[C@H]2CC[C@](C)(O)[C@@H](/C=C/c3ccc(-c4cccc(F)c4)cn3)[C@]2(C)CC[C@H]1O,
> 100,CCCC(=O)O[C@H]1CC[C@@]2(C)[C@@H]3C(=O)OC[C@H]3CC[C@@H]2[C@]1(C)/C=C/c1ccc(-c2cccc(F)c2)cn1,
> 100,CC1(C)OC[C@@]2(C)[C@H]3CC[C@@]4(CO4)[C@@H](/C=C/c4ccc(-c5cccc(F)c5)cn4)[C@]3(C)CC[C@H]2O1,
